Measured values of several laboratories.
Lines come from different studies, so protocols differ.
Organism: Escherichia coli
Effect on: microbial growth

`CC(C)Oc1c(NC(=O)c2ccc(NC(=O)[C@H](CC(N)=O)NC(=O)c3ccc(NC(=O)CCc4ccc(C#N)cc4)cc3)cc2)ccc(C(=O)Nc2ccc(C(=O)O)cc2)c1O` gave an MIC of 0.125 µg/mL (DSM1116).
`COc1c(C)c(OC)c2c(c1C)OC(c1ccccc1)CC2=O` (stereo not drawn) gave an MIC of 5000 µg/mL (broth dilution; ATCC25922).
For `CC(C)Oc1c(NC(=O)c2ccc(NC(=O)[C@H](CC(N)=O)NC(=O)c3ccc(NC(=O)c4cc(=O)c(O)c[nH]4)cc3)cc2)ccc(C(=O)Nc2ccc(C(=O)O)cc2)c1O`, the MIC was > 64 µg/mL (DSM1116).
The MIC of `Cc1c(CN(C)C(=O)/C=C/c2cnc3c(c2)CC(CCN)C(=O)N3)oc2ccccc12.Cl` (stereo not drawn) is reported as 4 µg/mL (broth dilution; BAA2471; clinical isolate).
The MIC of `Cc1ccc2nc(-c3ccc(Cl)cc3)n(Cc3ccccc3)c2c1` is reported as 16 µg/mL (broth dilution; ATCC25922).
The MIC of `CCCCCCC/C=C/C(=O)N1C(=O)/C(=C(/C)O)C(=O)C1Cc1ccc(O)cc1` (stereo not drawn) is reported as > 200 µg/mL (K12, K12).
With `Cn1cc(NC(=O)C(CC(N)=O)NC(=O)c2ccc(NC(=O)c3ccc(C#N)cc3)cc2)cc1-c1nc2ccc(C(=O)Nc3ccc(C(=O)O)cc3)c(O)c2[nH]1` (stereo not drawn) the MIC was > 64 µg/mL (DSM1116).
`Clc1ccc(Cn2c(-c3ccc(Cl)cc3)nc3ccccc32)cc1` gave an MIC of 16 µg/mL (broth dilution; ATCC25922).
`N=C(N)c1ccc(OCc2cc(COc3ccc(C(=N)N)cc3)cc(-c3ccccc3)c2)cc1` has an MIC of 100 µg/mL (broth dilution; ATCC25922).
`Cc1ccc2nc(-c3ccccc3O)[nH]c2c1` has an MIC of 128 µg/mL (broth dilution; ATCC25922).
With `CC(C)Oc1c(NC(=O)c2ccc(NC(=O)[C@H](CC(N)=O)NC(=O)c3ccc(NC(=O)c4ccc(C5(C(F)(F)F)N=N5)cc4)cc3)cc2)ccc(C(=O)Nc2ccc(C(=O)O)cc2)c1O` the MIC was 16 µg/mL (DSM1116).
`CSc1ccc(/C=C/c2cc(/C=C3\Sc4ccccc4N3CCCN3CCCC3)c3ccccc3[n+]2C)cc1.[I-]` has an MIC of 16 µg/mL (broth dilution; ATCC25922).
`Cc1cc(C(=O)Nc2ccc(C(=O)N[C@@H](CC(N)=O)C(=O)Nc3ccc(C(=O)Nc4ccc(C(=O)Nc5ccc(C(=O)O)cc5)c(O)c4OC(C)C)cc3)cc2)ccc1C#N` has an MIC of 0.5 µg/mL (DSM1116).
The MIC of `N=C(N)c1ccc(OCCCCCCCCCOc2ccc(C(=N)N)cc2)cc1` is reported as 50 µg/mL (BW25113).
`CCCCC(=O)N1C(=O)/C(=C(/C)O)C(=O)C1CC(C)C` (stereo not drawn) has an MIC of > 200 µg/mL (K12, K12).
`Fc1ccc(NCc2ccc(Oc3ccccn3)cc2)cc1` gave an MIC of > 12.5 µg/mL.
With `COc1c(C(=O)Nc2ccc(C(=O)O)cc2)ccc2nc(-c3cc(NC(=O)C(CC(N)=O)NC(=O)c4ccc(NC(=O)c5ccc(C#N)cc5)cc4)cn3C)[nH]c12` (stereo not drawn) the MIC was > 64 µg/mL (DSM1116).
The MIC of `Clc1ccccc1NCc1ccc(Oc2ccccn2)cc1` is reported as > 25 µg/mL.
For `O=[N+]([O-])c1ccc(O)c2ncccc12`, the MIC was 4 µg/mL (broth dilution; ATCC35218).
`Cc1ccc2nc(-c3ccc([N+](=O)[O-])cc3)n(Cc3ccc(Cl)cc3)c2c1` gave an MIC of 64 µg/mL (broth dilution; ATCC25922).
`CCn1cc(C(=O)O)c(=O)c2cc(F)c(N3CCNCC3)cc21` has an MIC of 1 µM (broth dilution; ATCC 8739, ATCC8739).
For `NC1CCCCc2c1[nH]c1ccc(Br)cc21` (stereo not drawn), the MIC was 16 µg/mL (broth dilution; ATCC25922).
`CCCCCCC#Cc1cncc(-c2nnc(SCc3ccc([N+](=O)[O-])cc3)n2C)c1` gave an MIC of ≥ 20 µg/mL.
With `COc1cc(Cc2cnc(N)nc2N)cc(OC)c1OC` the MIC was ~0.2 µM.
`CCCCCCC/C=C/C(=O)N1C(=O)/C(=C(\O)c2ccc(F)cc2)C(=O)C1CC(C)C` (stereo not drawn) has an MIC of > 200 µg/mL (K12, K12).
For `CCCCCCCC(=O)Oc1c(C)c(O)c(C(=O)/C=C/c2ccccc2)c(OC)c1C`, the MIC was 5000 µg/mL (broth dilution; ATCC25922).
`NC1CCCCc2c1[nH]c1ccc(Cl)c(Cl)c21` (stereo not drawn) gave an MIC of 16 µg/mL (broth dilution; ATCC25922).
The MIC of `COc1c(C)c(O)c(C)c(O)c1C(=O)/C=C/c1ccccc1` is reported as 1250 µg/mL (broth dilution; ATCC25922).
`N=C(N)c1ccc(OCc2cccc(COc3ccc(C(=N)N)cc3)c2)cc1` has an MIC of > 200 µg/mL (broth dilution; BW25113).
With `C[C@@H](O)[C@H]1C(=O)N2C(C(=O)O)=C(S[C@@H]3CN[C@H](C(=O)N(C)C)C3)[C@H](C)[C@H]12` the MIC was 0.0312 µg/mL (broth dilution; 24 h).
For `O=C(Cc1ccc(O)c(O)c1)NCCCCCCCC[P+](c1ccccc1)(c1ccccc1)c1ccccc1.[Br-]`, the MIC was > 32 µg/mL (broth dilution; ATCC25922; 18 h).
`N=C(N)c1cccc(OCc2ccccc2COc2cccc(C(=N)N)c2)c1` gave an MIC of > 200 µg/mL (BW25113).
`C[C@H]1COc2c(N3CCN(C)CC3)c(F)cc3c(=O)c(C(=O)O)cn1c23` gave an MIC of ≤ 0.03 µg/mL (agar dilution; ATCC25).
With `Cc1ccc2nc(-c3ccccc3Cl)[nH]c2c1` the MIC was 64 µg/mL (broth dilution; ATCC25922).
The MIC of `Cc1ccc(C)n1-c1ccc(-c2nnc(-c3ccc(Br)cc3)[nH]2)cc1` is reported as 125 µg/mL (broth dilution; ATCC10536; 18 h).
For `N=C(N)c1ccc(OCc2ccc(COc3ccc(C(=N)N)cc3)cc2)cc1`, the MIC was ≥ 200 µg/mL (BW25113).
`C=CCn1c(-c2ccc(Cl)cc2)nc2ccc(C)cc21` gave an MIC of 256 µg/mL (broth dilution; ATCC25922).
`N=C(N)c1ccc(OCCC(CCOc2ccc(C(=N)N)cc2)c2ccccc2)cc1` (stereo not drawn) gave an MIC of > 200 µg/mL (BW25113).
`O=C(CCCCCCCCCC[P+](c1ccccc1)(c1ccccc1)c1ccccc1)Nc1cc(O)c(O)c(O)c1.[Br-]` has an MIC of > 32 µg/mL (broth dilution; ATCC25922; 18 h).
With `COc1cccc(-c2nc3ccc(C)cc3[nH]2)c1` the MIC was 128 µg/mL (broth dilution; ATCC25922).
The MIC of `Cc1ccc(C)n1-c1ccc(-c2nnc(S)s2)cc1` is reported as 2 µg/mL (broth dilution; ATCC10536; 18 h).
The MIC of `O=C(Nc1ccc2c(c1)OC(F)(F)O2)Nc1ccc(Cl)c(C(F)(F)F)c1` is reported as > 100 µM (CFT073).
With `CC(C)Oc1c(NC(=O)c2ccc(NC(=O)[C@H](CC(N)=O)NC(=O)c3ccc(NC(=O)c4cccc(N)c4)cc3)cc2)ccc(C(=O)Nc2ccc(C(=O)O)cc2)c1O` the MIC was 32 µg/mL (DSM1116).
`O=C(O)c1cn(C2CC2)c2cc(N3CCNCC3)c(F)cc2c1=O` has an MIC of 4.72 µM (broth dilution; 24 h).
With `CC(C)Oc1c(NC(=O)c2ccc(NC(=O)[C@H](CC(N)=O)NC(=O)c3ccc(NC(=O)c4ccccc4[N+](=O)[O-])cc3)cc2)ccc(C(=O)Nc2ccc(C(=O)O)cc2)c1O` the MIC was 8 µg/mL (DSM1116).
For `COc1c(C)c(OC(C)=O)c(C)c(OC(C)=O)c1C(=O)/C=C/c1ccccc1`, the MIC was 5000 µg/mL (broth dilution; ATCC25922).
With `Cc1ccc(C)n1-c1ccc(-c2nnco2)cc1` the MIC was 4 µg/mL (broth dilution; ATCC10536; 18 h).
`COc1cc(Cc2cnc(N)nc2N)cc(OC)c1OC` has an MIC of > 32 µg/mL (broth dilution; 24 h).
The MIC of `N=C(N)c1ccc(OCc2ccc(-c3ccccc3)cc2COc2ccc(C(=N)N)cc2)cc1` is reported as > 200 µg/mL (broth dilution; W3110).
The MIC of `CC1=NN(CNc2ccccc2[N+](=O)[O-])C(=O)C1=NNn1c(-c2ccccc2)nc2ccccc2c1=O` is reported as 50.4 µM (broth dilution; 24 h).
The MIC of `N=C(N)c1ccc(OCc2ccc(Br)cc2COc2ccc(C(=N)N)cc2)cc1` is reported as > 200 µg/mL (broth dilution; ATCC25922).
The MIC of `C[C@H](CCC(=O)NCCCNCCCCNCCCN)[C@H]1CC[C@H]2[C@@H]3[C@H](O)C[C@@H]4C[C@H](O)CC[C@]4(C)[C@H]3C[C@H](O)[C@]12C` is reported as > 256 µg/mL (broth dilution; MG1655; 20 h).
For `CCOc1ccc(-c2nc3ccccc3n2Cc2ccccc2)cc1`, the MIC was 64 µg/mL (broth dilution; ATCC25922).
`CO[C@H]1O[C@H](COC(c2ccccc2)(c2ccccc2)c2ccccc2)[C@@H](OC(=O)c2ccc(C(C)(C)C)cc2)[C@H](OC(=O)c2ccc(C(C)(C)C)cc2)[C@H]1OC(=O)c1ccc(C(C)(C)C)cc1` gave an MIC of 1 µg/mL (broth dilution).
